Source: ChEMBL document CHEMBL1148725, “2,2,2-Trichloro-N-({2-[2-(dimethylamino)ethyl]-1,3-dioxo-2,3-dihydro-1H-benzo[de]isoquinolin- 5-yl}carbamoyl)acetamide (UNBS3157), a novel nonhematotoxic naphthalimide derivative with potent antitumor activity” (J Med Chem, 2007)
Active and inactive are the calls of the source. The rule behind the calls is not given here.

Legend:
[1] = Antiproliferative activity against Hs683 cells after 72 hrs by MTT assay; assay type: functional, cell-based, Homo sapiens, Hs 683
Outline: (§1)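 Cells cultured with each compound for three days; growth then read by the MTT colorimetric assay and reported as IC50 (µM).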

[2] = system: A549; experiment: Antiproliferative activity against A549 cells after 72 hrs by MTT assay; assay type: functional, cell-based, Homo sapiens; outline: as §1
[3] = Antiproliferative activity against U373MG cells after 72 hrs by MTT assay; assay type: functional, cell-based, Homo sapiens, U-373MG ATCC; settings: Homo sapiens, U373 MG, 72 h; outline: as §1
[4] = system: LoVo; experiment: Antiproliferative activity against LoVo cells after 72 hrs by MTT assay; assay type: functional, cell-based, Homo sapiens; outline: as §1
[5] = system: L1210; experiment: Antitumor activity in L1210 cells xenografted B6D2F1 mouse at 40 mg/kg, ip relative to control; assay type: functional; settings: route intraperitoneal
Outline: (§2)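 Mice grafted with L1210 leukaemia cells on day 0, then dosed i.p. four times weekly on days 1-4 and 8-11. Five mice per group. Outcome is %T/C, the median survival of treated over control. Kruskal-Wallis test followed by Dunn comparisons against control.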

[6] = system: HCT-15; experiment: Antiproliferative activity against HCT15 cells after 72 hrs by MTT assay; assay type: functional, cell-based, Homo sapiens; outline: as §1
[7] = Toxicity in ip dosed B6D2F1 mouse; assay type: organism-based; settings: in vivo
Outline: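 Acute MTD was set by a single i.p. dose to groups of three healthy female B6D2F1 mice, at 2.5, 5, 10, 20, 40, 80 and 160 mg/kg. The MTD is the dose just below the lowest dose that killed at least one mouse.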

[8] = system: MCF7; experiment: Antiproliferative activity against MCF7 cells after 72 hrs by MTT assay; assay type: functional, cell-based, Homo sapiens; outline: as §1
[9] = system: L1210; experiment: Antitumor activity in L1210 cells xenografted B6D2F1 mouse at 20 mg/kg, ip relative to control; assay type: functional; settings: route intraperitoneal; outline: as §2
[10] = system: L1210; experiment: Antitumor activity in L1210 cells xenografted B6D2F1 mouse at 10 mg/kg, ip relative to control; assay type: functional; settings: route intraperitoneal; outline: as §2
[11] = system: Mus musculus; experiment: Toxicity in B6D2F1 mouse at 120 mg/kg, ip; assay type: organism-based; set-up: dose 120 mg/kg, route intraperitoneal; settings: in vivo
Outline: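 Healthy female B6D2F1 mice, 10 per group, dosed i.p. in DMSO/saline (5:95 v/v) three times weekly for five weeks at two levels set relative to MTD; sacrificed 3 days after final dose; platelet, RBC and WBC counted by Coulter counter.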

[12] = system: Mus musculus; experiment: Hematotoxicity in ip dosed B6D2F1 mouse assessed as decrease in platelet count; assay type: organism-based; settings: in vivo
Outline: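 Healthy female B6D2F1 mice, 10 per group, dosed i.p. three times weekly for five weeks at two dose levels set relative to MTD. Vehicle DMSO/saline 5:95 v/v. Killed 3 days after the last dose; blood platelet, RBC and WBC counts taken with a Coulter counter.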

[13] = system: L1210; experiment: Antitumor activity in L1210 cells xenografted B6D2F1 mouse at 120 mg/kg, ip relative to control; assay type: functional; settings: route intraperitoneal; outline: as §2
[14] = system: L1210; experiment: Antitumor activity in L1210 cells xenografted B6D2F1 mouse at 80 mg/kg, ip relative to control; assay type: functional; settings: route intraperitoneal; outline: as §2
[15] = system: MCF7; experiment: Induction of apoptosis in human MCF7 cells assessed as p53 activation; assay type: functional, cell-based
Outline: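 MCF-7 cells treated and p53 activation assessed by immunoblotting, with tubulin as loading control. Adriamycin (2.5 µM, 24 h) served as positive control.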

[16] = species on record: Homo sapiens; experiment: Inhibition of human topoisomerase 2 at 50 uM by plasmid linearization assay
[17] = molecular target: T1, DNA topoisomerase 1 (Homo sapiens) (UniProt P11387); experiment: Inhibition of human topoisomerase 1 by DNA unwinding test
T1 sequence (whole entry): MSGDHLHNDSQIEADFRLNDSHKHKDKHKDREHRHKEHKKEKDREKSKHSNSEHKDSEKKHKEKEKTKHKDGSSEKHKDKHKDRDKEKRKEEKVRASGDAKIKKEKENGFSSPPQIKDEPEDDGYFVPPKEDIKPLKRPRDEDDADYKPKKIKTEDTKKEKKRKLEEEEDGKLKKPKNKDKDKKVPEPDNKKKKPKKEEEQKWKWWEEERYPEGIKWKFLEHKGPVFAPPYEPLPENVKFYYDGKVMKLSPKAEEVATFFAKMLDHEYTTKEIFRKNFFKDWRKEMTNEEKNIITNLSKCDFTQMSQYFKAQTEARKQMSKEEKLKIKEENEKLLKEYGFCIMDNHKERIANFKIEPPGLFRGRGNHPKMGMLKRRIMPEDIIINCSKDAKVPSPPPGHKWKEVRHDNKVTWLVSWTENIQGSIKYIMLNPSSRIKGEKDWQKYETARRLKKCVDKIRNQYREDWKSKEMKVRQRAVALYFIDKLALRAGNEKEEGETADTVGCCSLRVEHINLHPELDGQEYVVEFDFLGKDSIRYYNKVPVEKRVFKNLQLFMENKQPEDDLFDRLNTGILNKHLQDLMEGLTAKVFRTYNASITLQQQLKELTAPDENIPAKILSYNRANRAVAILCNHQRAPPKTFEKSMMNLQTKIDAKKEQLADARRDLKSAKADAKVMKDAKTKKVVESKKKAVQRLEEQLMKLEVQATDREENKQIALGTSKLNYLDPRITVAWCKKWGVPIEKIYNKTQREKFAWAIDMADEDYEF
Outline: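 DNA unwinding assay: relaxed pBR322 plasmid converted to supercoiled form in presence of topoisomerase I; compounds at final 4–32 µM (one up to 15–55 µM); ethidium bromide-stained agarose gels; UC50 taken as concentration shifting relaxed band to midpoint between supercoiled and relaxed states.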

[18] = molecular target: DNA topoisomerase 2-alpha (Homo sapiens) (UniProt P11388); experiment: Inhibition of human topoisomerase 2-mediated kinetoplast DNA […] at 50 uM
DNA topoisomerase 2-alpha (Homo sapiens), sequence (P11388 whole entry): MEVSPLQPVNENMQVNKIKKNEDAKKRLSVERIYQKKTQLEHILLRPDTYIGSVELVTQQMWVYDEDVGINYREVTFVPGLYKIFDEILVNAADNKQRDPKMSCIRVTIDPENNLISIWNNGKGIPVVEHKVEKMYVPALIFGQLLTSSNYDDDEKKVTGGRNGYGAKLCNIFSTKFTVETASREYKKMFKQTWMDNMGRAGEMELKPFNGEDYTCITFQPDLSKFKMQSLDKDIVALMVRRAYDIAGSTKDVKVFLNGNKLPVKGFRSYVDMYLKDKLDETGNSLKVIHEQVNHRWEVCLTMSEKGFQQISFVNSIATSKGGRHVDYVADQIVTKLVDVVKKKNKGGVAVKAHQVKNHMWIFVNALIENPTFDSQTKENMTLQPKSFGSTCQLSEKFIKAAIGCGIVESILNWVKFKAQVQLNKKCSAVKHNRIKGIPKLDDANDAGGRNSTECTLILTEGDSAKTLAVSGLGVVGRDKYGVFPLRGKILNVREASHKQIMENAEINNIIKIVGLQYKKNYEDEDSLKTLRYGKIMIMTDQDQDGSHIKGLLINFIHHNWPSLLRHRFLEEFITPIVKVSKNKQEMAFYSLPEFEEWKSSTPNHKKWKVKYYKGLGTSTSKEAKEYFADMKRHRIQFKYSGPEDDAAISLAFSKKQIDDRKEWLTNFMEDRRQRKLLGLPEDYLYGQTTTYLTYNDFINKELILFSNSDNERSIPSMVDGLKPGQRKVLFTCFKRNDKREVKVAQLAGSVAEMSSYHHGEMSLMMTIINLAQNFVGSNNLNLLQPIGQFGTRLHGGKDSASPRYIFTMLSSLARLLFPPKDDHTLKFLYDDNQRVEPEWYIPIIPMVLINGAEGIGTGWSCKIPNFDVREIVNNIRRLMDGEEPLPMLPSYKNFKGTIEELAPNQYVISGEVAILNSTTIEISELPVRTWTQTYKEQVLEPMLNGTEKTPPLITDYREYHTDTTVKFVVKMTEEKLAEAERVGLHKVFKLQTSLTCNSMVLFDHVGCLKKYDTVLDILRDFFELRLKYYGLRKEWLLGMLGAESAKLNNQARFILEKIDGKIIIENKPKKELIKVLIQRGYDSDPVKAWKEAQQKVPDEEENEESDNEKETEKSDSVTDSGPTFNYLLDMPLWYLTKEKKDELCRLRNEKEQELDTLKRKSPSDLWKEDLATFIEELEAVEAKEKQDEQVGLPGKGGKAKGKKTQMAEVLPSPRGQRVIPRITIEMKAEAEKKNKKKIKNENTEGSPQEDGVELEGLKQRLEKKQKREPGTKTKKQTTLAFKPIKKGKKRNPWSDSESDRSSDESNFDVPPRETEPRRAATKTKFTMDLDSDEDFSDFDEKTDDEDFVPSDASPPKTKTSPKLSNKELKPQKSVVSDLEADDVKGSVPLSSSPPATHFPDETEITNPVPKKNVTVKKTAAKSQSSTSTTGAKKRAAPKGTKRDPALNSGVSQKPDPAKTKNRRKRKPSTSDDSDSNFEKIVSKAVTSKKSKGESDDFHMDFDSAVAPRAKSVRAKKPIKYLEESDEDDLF
Outline: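 Topoisomerase II strand-passage activity by kDNA decatenation; compounds at 50 µM; catenated networks stay in wells, decatenated kDNA enters ethidium bromide-stained agarose gel; no-enzyme and no-drug reactions as controls.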

Row | Structure (SMILES) | IC50 ([1]; Homo sapiens, Hs 683, 72 h) | IC50 ([2]; Homo sapiens, A549, 72 h) | IC50 [3] | IC50 ([4]; Homo sapiens, LoVo, 72 h) | Activity [5] | IC50 ([6]; Homo sapiens, HCT-15, 72 h) | MTD [7] | IC50 ([8]; Homo sapiens, MCF7, 72 h) | Activity [9] | Activity [10] | other results
1 | CCOC(=O)NC(=O)Nc1cc2c3c(cccc3c1)C(=O)N(CCN(C)C)C2=O | 3.6 µM | 4.9 µM | 4.1 µM | 7.7 µM | 207% | 4.4 µM | 80 mg/kg | 6.3 µM | – | – | –
2 | CN(C)CCN1C(=O)c2cccc3cc([N+](=O)[O-])cc(c23)C1=O [MITONAFIDE] | 3.7 µM | 2.4 µM | 1.3 µM | 0.4 µM | – | 2.6 µM | 40 mg/kg | – | 193% | – | –
3 | CN(C)CCN1C(=O)c2cccc3cc(NC(=O)Cc4ccc(Cl)cc4)cc(c23)C1=O | 7 µM | 4.7 µM | 5.8 µM | 4.8 µM | – | 5.5 µM | 20 mg/kg | 4.8 µM | – | 200% | –
4 | CN(C)CCN1C(=O)c2cccc3cc(NC(=O)C(F)(F)F)cc(c23)C1=O | 8.7 µM | 9.5 µM | 8.1 µM | 4.5 µM | 124% | > 10 µM | 40 mg/kg | 9.6 µM | – | – | –
5 | CCOC(=O)CC(=O)Nc1cc2c3c(cccc3c1)C(=O)N(CCN(C)C)C2=O | > 10 µM | > 10 µM | > 10 µM | > 10 µM | – | > 10 µM | > 80 mg/kg | > 10 µM | – | 129% | –
6 | CN(C)CCN1C(=O)c2cccc3cc(NC(=O)NC(=O)c4ccccc4)cc(c23)C1=O | 3 µM | 2 µM | 3.4 µM | 2.1 µM | 140% | 3.4 µM | 40 mg/kg | 3.6 µM | – | – | –
7 | CN(C)CCN1C(=O)c2cccc3cc(/N=C\c4cc5c(cc4[N+](=O)[O-])OCO5)cc(c23)C1=O | > 10 µM | > 10 µM | 5 µM | > 10 µM | 278% | > 10 µM | > 160 mg/kg | > 10 µM | 195% | 215% | Activity [11]: Toxic; Activity [12]: Toxic; Activity [13]: 40%; Activity [14]: >300%
8 | CN(C)CCN1C(=O)c2cccc3cc(NC(=O)NC(=O)CCl)cc(c23)C1=O | 3 µM | 4.1 µM | 3.3 µM | 2.9 µM | – | 4.5 µM | 20 mg/kg | 4.9 µM | 147% | – | –
9 | CN(C)CCN1C(=O)c2cccc3cc(/N=C\c4cc(O)ccc4O)cc(c23)C1=O.Cl | – | – | 4.7 µM | – | 210% | – | 40 mg/kg | 6.3 µM | – | – | IC50 ([1]; hs 683): 4.9 µM; IC50 ([2]; a549): 3.9 µM; IC50 ([4]; lovo): 3.7 µM; IC50 ([6]; hct-15): 4.3 µM
10 | COc1ccc(CC(=O)Nc2cc3c4c(cccc4c2)C(=O)N(CCN(C)C)C3=O)cc1 | 4.2 µM | 3.2 µM | 2.7 µM | 1.3 µM | – | 2.8 µM | 10 mg/kg | 2.2 µM | – | 107% | –
11 | CN(C)CCN1C(=O)c2cccc3cc(NC(=O)NCCCl)cc(c23)C1=O | 4.6 µM | 3 µM | 1 µM | 1.8 µM | – | 5.6 µM | > 80 mg/kg | 3.9 µM | 156% | – | –
12 | CN(C)CCN1C(=O)c2cccc3cc(/N=C\c4cc(O)ccc4O)cc(c23)C1=O | – | – | – | – | – | – | – | – | – | – | Activity [15]: Active; Activity [16]: Active; UC50 [17]: 13 µM; Activity [18]: Active
13 | CN(C)CCN1C(=O)c2cccc3cc(N)cc(c23)C1=O.Cl | 4.7 µM | 4.8 µM | 4.5 µM | 3.5 µM | – | 8.8 µM | – | – | – | 120% | IC50 ([8]; mcf7): 9 µM
14 | CN(C)CCN1C(=O)c2cccc3cc(NC(=O)Nc4cc5c6c(cccc6c4)C(=O)N(CCN(C)C)C5=O)cc(c23)C1=O | 5 µM | 3.6 µM | 3.6 µM | 2.8 µM | – | 4.6 µM | 40 mg/kg | 4.8 µM | 124% | – | –
15 | CN(C)CCN1C(=O)c2cccc3cc(NC(=O)c4ccccc4)cc(c23)C1=O | 5.6 µM | 8.5 µM | 6 µM | 3.7 µM | – | 8.4 µM | 40 mg/kg | > 10 µM | 167% | – | –
16 | CN(C)CCN1C(=O)c2cccc3cc(NC(=O)C(Cl)(Cl)Cl)cc(c23)C1=O | > 10 µM | 10 µM | 8.9 µM | 6.4 µM | – | > 10 µM | > 80 mg/kg | > 10 µM | 150% | – | –
